In ChEMBL document CHEMBL1154912, “Moluccensins H-J, 30-ketophragmalin limonoids from Xylocarpus moluccensis” (J Nat Prod, 2010):
Values after ≈ are worked out from the molar mass of the structure shown. Active and inactive are the calls of the source. The calls are words filed in the database; no cut-off is given here.

Experiments:
[1] = test system: Enterococcus faecalis; assay: Antibacterial activity against Enterococcus faecalis ATCC 29212 by broth microdilution method; type: functional
Procedure, shortened: (§1)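 Broth microdilution per NCCLS protocol in Mueller Hinton broth; serial doubling dilutions from 0.5 to 256 µg/mL; final inoculum 5 × 10^5 cfu/mL. MIC taken as lowest concentration with no visible growth judged by turbidity.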

[2] = Cytotoxicity against human KATO III cells after 3 days by MTT assay; type: functional, cell-based, KATO III cell; conditions: 72 h
Procedure, shortened: (§2)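 Cells grown in RPMI-1640 with 25 mM HEPES, 0.25% sodium bicarbonate, 5% FBS and 100 µg/mL kanamycin. Freshly trypsinized cells seeded at 5000 per well, compound added from DMSO-diluted stock, cultured three days. Attached cells stained with MTT, bound dye solubilized, absorbance read at 540 nm. IC50 (50% growth inhibition) averaged from at least six independent determinations.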

[3] = test system: SW-620; assay: Cytotoxicity against human SW620 cells after 3 days by MTT assay; type: functional, cell-based; conditions: SW-620, 72 h; procedure, shortened: as §2
[4] = test system: HepG2; assay: Cytotoxicity against human HepG2 cells after 3 days by MTT assay; type: functional, cell-based; conditions: HepG2, 72 h; procedure, shortened: as §2
[5] = test system: BT-474; assay: Cytotoxicity against human BT474 cells after 3 days by MTT assay; type: functional, cell-based; conditions: BT-474, 72 h; procedure, shortened: as §2
[6] = test system: Staphylococcus hominis; assay: Antibacterial activity against Staphylococcus hominis ATCC 27844 by broth microdilution method; type: functional; procedure, shortened: as §1
[7] = Cytotoxicity against human ChaGo cells after 3 days by MTT assay; type: functional, cell-based; conditions: 72 h; procedure, shortened: as §2

## COC(=O)C[C@H]1[C@]2(C)C[C@]3(O)[C@@](O)(C(=O)C4=C(CC[C@]5(C)C4=CC(=O)O[C@H]5c4ccoc4)[C@]13C)[C@H]2OC(C)=O [MOLUCCENSIN H]
[1]
  Activity: inactive
[2]
  IC50: > 10 µg/mL
[3]
  IC50: > 10 µg/mL
[4]
  IC50: > 10 µg/mL
[5]
  IC50: > 10 µg/mL
[6]
  Activity: inactive
[7]
  IC50: > 10 µg/mL

## COC(=O)C[C@H]1[C@]2(C)C[C@@]3(O)[C@]1(C)[C@H]1CC[C@]4(C)C(=C1C(=O)[C@@]3(OC)[C@H]2OC(C)=O)CC(=O)O[C@H]4c1ccoc1 [MOLUCCENSIN I]
[1]
  MIC: 223 µg/mL (≈ 401 µM)
[2]
  IC50: > 10 µg/mL
[3]
  IC50: > 10 µg/mL
[4]
  IC50: > 10 µg/mL
[5]
  IC50: > 10 µg/mL
[6]
  MIC: 256 µg/mL (≈ 460 µM)
[7]
  IC50: > 10 µg/mL

## COC(=O)C[C@H]1[C@]2(C)C[C@]3(O)[C@@H](C(=O)C4=C5CC(=O)O[C@@H](c6ccoc6)[C@]5(C)CC[C@@H]4[C@]13C)[C@H]2OC(C)=O [MOLUCCENSIN J]
[1]
  Activity: inactive
[2]
  IC50: > 10 µg/mL
[3]
  IC50: > 10 µg/mL
[4]
  IC50: > 10 µg/mL
[5]
  IC50: > 10 µg/mL
[6]
  Activity: inactive
[7]
  IC50: > 10 µg/mL
